Experimental data taken from ChEMBL document CHEMBL1926532, “Bioactive myrsinol diterpenoids from the roots of Euphorbia prolifera” (J Nat Prod, 2011).

Legend:
SH-SY5Y [1] = test: Neuroprotective activity against MPP+-induced human SH-SY5Y cell death assessed as cell viability at 30 uM pretreated for 2 hrs prior to MPP+ induction by MTT assay relative to control; assay type: functional; conditions: read-out: Activity
Method in brief: (§1)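 SH-SY5Y cells in DMEM with 10% FBS and penicillin/streptomycin at 37 °C, 5% CO2. Detached with 1 mM EGTA in PBS for 15 min, seeded at 1 × 10^4 cells/well, grown 24 h. Pretreated 2 h with compound (3, 10, 30 μM), then MPP+ medium. MTT (0.5 mg/mL final) added for 4 h; formazan read at 490 nm. Viability expressed against vehicle control (100). Triplicates, mean ± SEM, ANOVA/Student–Newman–Keuls.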

SH-SY5Y [2] = test: Neuroprotective activity against MPP+-induced human SH-SY5Y cell death assessed as cell viability at 10 uM pretreated for 2 hrs prior to MPP+ induction by MTT assay relative to control; assay type: functional; conditions: read-out: Activity; method in brief: as §1
SH-SY5Y [3] = test: Neuroprotective activity against MPP+-induced human SH-SY5Y cell death assessed as cell viability at 3 uM pretreated for 2 hrs prior to MPP+ induction by MTT assay relative to control; assay type: functional; conditions: read-out: Activity; method in brief: as §1
SH-SY5Y [4] = test: Cytotoxicity against human SH-SY5Y cells assessed as cell viability at 3 to 30 uM by MTT assay; assay type: cell-based

SMILES: C=C(C)[C@H]1C=C[C@@H](OC(=O)c2ccccc2)[C@@]23CO[C@@](C)([C@H](OC(C)=O)[C@@]4(OC(C)=O)C[C@H](C)[C@H](OC(=O)CC)[C@@H]4[C@@H]2OC(C)=O)[C@H]13
- viability at 30 µM (SH-SY5Y [1]): 94.2%
- viability at 10 µM (SH-SY5Y [2]): 86.5%
- viability at 3 µM (SH-SY5Y [3]): 78.1%

SMILES: C=C(C)[C@H]1C=C[C@@H](OC(=O)c2ccccc2)[C@@]23CO[C@@](C)([C@H](OC(=O)c4cccnc4)[C@@]4(OC(C)=O)C[C@H](C)[C@H](OC(=O)CC)[C@@H]4[C@@H]2OC(C)=O)[C@H]13
- viability at 30 µM (SH-SY5Y [1]): 96.5%
- viability at 10 µM (SH-SY5Y [2]): 87.4%
- viability at 3 µM (SH-SY5Y [3]): 77.7%
- Activity (SH-SY5Y [4]): Non-toxic

SMILES: CCC/C=C/C=C/C=C\CO[C@@H]1[C@@H](C)[C@]2(O)[C@@H]3C=C(C)C(=O)[C@H]3CC(CO)=C[C@H]2[C@@H]2C(C)(C)[C@]12OC(=O)C(C)C
- viability at 30 µM (SH-SY5Y [1]): 84.1%
- viability at 10 µM (SH-SY5Y [2]): 77.3%
- viability at 3 µM (SH-SY5Y [3]): 69.6%

SMILES: CCC(=O)O[C@@H]1[C@@H]2[C@@H](OC(=O)c3ccccc3)[C@@]3(COC(C)=O)[C@@H]([C@@H]4[C@H](C[C@H]3OC(C)=O)C4(C)C)[C@](C)(OC(C)=O)C(=O)[C@@]2(O)C[C@@H]1C
- viability at 30 µM (SH-SY5Y [1]): 78.5%
- viability at 10 µM (SH-SY5Y [2]): 70.3%
- viability at 3 µM (SH-SY5Y [3]): 61.5%

SMILES: CCC(=O)O[C@@H]1[C@@H]2[C@@H](OC(C)=O)[C@@]34CO[C@@](C)([C@@H](OC(=O)C(C)C)[C@@]2(OC(C)=O)C[C@@]1(C)OC(=O)C(C)C)[C@@H]3[C@@H](C(C)(C)OC(C)=O)C=C[C@H]4OC(C)=O (relative stereo) [EUPHORBIAPROLIFERIN A]
- viability at 30 µM (SH-SY5Y [1]): 92.7%
- viability at 10 µM (SH-SY5Y [2]): 83.5%
- viability at 3 µM (SH-SY5Y [3]): 75.1%

SMILES: CCCC(=O)O[C@@H]1[C@@H]2[C@@H](OC(C)=O)[C@@]34CO[C@@](C)([C@@H](OC(=O)c5ccccc5)[C@@]2(OC(C)=O)C[C@@]1(C)OC(=O)c1ccccc1)[C@@H]3[C@@H](C(C)(C)OC(C)=O)C=C[C@H]4OC(C)=O (relative stereo) [EUPHORBIAPROLIFERIN B]
- viability at 30 µM (SH-SY5Y [1]): 109%
- viability at 10 µM (SH-SY5Y [2]): 93.2%
- viability at 3 µM (SH-SY5Y [3]): 74.8%
- Activity (SH-SY5Y [4]): Non-toxic

SMILES: CC(=O)O[C@@H]1[C@H]2[C@@H](OC(=O)C(C)C)[C@@H](C)C[C@]2(OC(C)=O)[C@@H](OC(C)=O)[C@]2(C)OC[C@]13C(=O)C=C[C@H](C(C)(C)OC(C)=O)[C@@H]23 [EUPHORBIAPROLIFERIN C]
- viability at 30 µM (SH-SY5Y [1]): 81.3%
- viability at 10 µM (SH-SY5Y [2]): 75.4%
- viability at 3 µM (SH-SY5Y [3]): 68.3%

SMILES: CCC(=O)O[C@@H]1[C@@H]2[C@@H](OC(C)=O)[C@@]34CO[C@@](C)([C@H](OC(=O)c5ccccc5)[C@@]2(OC(C)=O)C[C@@H]1C)[C@@H]3[C@@H](C(C)(C)OC(C)=O)C=CC4=O [EUPHORBIAPROLIFERIN D]
- viability at 30 µM (SH-SY5Y [1]): 88.6%
- viability at 10 µM (SH-SY5Y [2]): 71.3%
- viability at 3 µM (SH-SY5Y [3]): 68.7%

SMILES: CC(=O)O[C@@H]1[C@@H]2[C@@H](OC(C)=O)[C@@]34CO[C@@](C)([C@H](OC(=O)c5ccccc5)[C@@]2(O)C[C@@H]1C)[C@@H]3[C@@H]1[C@@H](C[C@]1(C)OC(C)=O)[C@@H](OC(=O)c1ccccc1)C4=O [EUPHORBIAPROLIFERIN E]
- viability at 30 µM (SH-SY5Y [1]): 82.1%
- viability at 10 µM (SH-SY5Y [2]): 76%
- viability at 3 µM (SH-SY5Y [3]): 67.1%

SMILES: C=C(C)[C@H]1C=C[C@@H](OC(C)=O)[C@@]23CO[C@@](C)([C@H](OC(=O)c4ccccc4)[C@@]4(OC(C)=O)C[C@H](C)[C@H](OC(=O)CC)[C@@H]4[C@H]2OC(C)=O)[C@H]13 [EUPHORBIAPROLIFERIN F]
- viability at 30 µM (SH-SY5Y [1]): 93.5%
- viability at 10 µM (SH-SY5Y [2]): 87.1%
- viability at 3 µM (SH-SY5Y [3]): 74.5%

SMILES: C=C(C)[C@H]1C=C[C@@H](OC(C)=O)[C@@]23CO[C@@](C)([C@H](OC(C)=O)[C@@]4(OC(C)=O)C[C@H](C)[C@H](OC(=O)CC)[C@@H]4[C@H]2OC(C)=O)[C@H]13 [EUPHORBIAPROLIFERIN G]
- viability at 30 µM (SH-SY5Y [1]): 88.7%
- viability at 10 µM (SH-SY5Y [2]): 78.3%
- viability at 3 µM (SH-SY5Y [3]): 65.6%

SMILES: C=C(C)[C@H]1C=C[C@@H](OC(=O)c2ccccc2)[C@@]23CO[C@@](C)([C@H](OC(=O)c4ccccc4)[C@@]4(OC(C)=O)C[C@H](C)[C@H](OC(C)=O)[C@@H]4[C@H]2OC(C)=O)[C@H]13 [EUPHORBIAPROLIFERIN H]
- viability at 30 µM (SH-SY5Y [1]): 99.4%
- viability at 10 µM (SH-SY5Y [2]): 89.8%
- viability at 3 µM (SH-SY5Y [3]): 83.6%
- Activity (SH-SY5Y [4]): Non-toxic

SMILES: CCC(=O)O[C@@H]1[C@@H]2[C@@H](OC(C)=O)[C@@]34CO[C@@](C)([C@@H](OC(=O)c5ccccc5)[C@@]2(OC(C)=O)C[C@@H]1C)[C@@H]3[C@@H]1[C@H](C[C@H]4OC(C)=O)C1(C)C [EUPHORBIAPROLIFERIN I]
- viability at 30 µM (SH-SY5Y [1]): 101%
- viability at 10 µM (SH-SY5Y [2]): 88.9%
- viability at 3 µM (SH-SY5Y [3]): 84.8%
- Activity (SH-SY5Y [4]): Non-toxic

SMILES: CCCC(=O)O[C@@H]1[C@@H]2[C@@H](OC(C)=O)[C@@]34CO[C@@](C)([C@@H](OC(=O)c5ccccc5)[C@@]2(OC(C)=O)C[C@@H]1C)[C@@H]3[C@@H]1[C@H](C[C@H]4OC(C)=O)C1(C)C [EUPHORBIAPROLIFERIN J]
- viability at 30 µM (SH-SY5Y [1]): 104%
- viability at 10 µM (SH-SY5Y [2]): 89.2%
- viability at 3 µM (SH-SY5Y [3]): 79.8%
- Activity (SH-SY5Y [4]): Non-toxic

SMILES: CCC(=O)O[C@@H]1[C@@H]2[C@@H](OC(C)=O)[C@@]34CO[C@@](C)([C@@H](OC(=O)c5ccccc5)[C@@]2(OC(C)=O)C[C@@]1(C)OC(C)=O)[C@@H]3[C@@H](C(C)(C)OC(C)=O)C=C[C@H]4OC(C)=O [EUPHORPROLITHERIN B]
- viability at 30 µM (SH-SY5Y [1]): 92.2%
- viability at 10 µM (SH-SY5Y [2]): 81.7%
- viability at 3 µM (SH-SY5Y [3]): 70.3%

SMILES: C=C(C)[C@H]1C=C[C@@H](OC(=O)c2ccccc2)[C@@]23CO[C@@](C)([C@@H](OC(=O)c4ccccc4)[C@@]4(OC(C)=O)C[C@H](C)[C@H](OC(=O)CC)[C@@H]4[C@H]2OC(C)=O)[C@H]13 [EUPHORPROLITHERIN C]
- viability at 30 µM (SH-SY5Y [1]): 103%
- viability at 10 µM (SH-SY5Y [2]): 91.5%
- viability at 3 µM (SH-SY5Y [3]): 75.5%
- Activity (SH-SY5Y [4]): Non-toxic

SMILES: Nc1nc2c(ncn2[C@@H]2O[C@H](CO)[C@@H](O)[C@H]2O)c(=O)[nH]1 [GUANOSINE]
- viability at 30 µM (SH-SY5Y [1]): 87.3%
- viability at 10 µM (SH-SY5Y [2]): 77.3%
- viability at 3 µM (SH-SY5Y [3]): 68.1%

SMILES: CCC(=O)O[C@@H]1[C@@H]2[C@@H](OC(C)=O)[C@@]34CO[C@@](C)([C@@H](OC(=O)c5ccccc5)[C@@]2(OC(C)=O)C[C@@]1(C)OC(=O)C(C)C)[C@@H]3[C@@H](C(C)(C)OC(C)=O)C=C[C@H]4OC(C)=O [PROLIFERIN A]
- viability at 30 µM (SH-SY5Y [1]): 97.8%
- viability at 10 µM (SH-SY5Y [2]): 85.2%
- viability at 3 µM (SH-SY5Y [3]): 74.4%
- Activity (SH-SY5Y [4]): Non-toxic

SMILES: CCC(=O)O[C@@H]1[C@@H]2[C@@H](OC(C)=O)[C@@]34CO[C@@](C)([C@@H](OC(=O)c5ccccc5)[C@@]2(OC(C)=O)C[C@@]1(C)OC(=O)c1ccccc1)[C@@H]3[C@@H](C(C)(C)OC(C)=O)C=C[C@H]4OC(C)=O [PROLIFERIN B]
- viability at 30 µM (SH-SY5Y [1]): 112%
- viability at 10 µM (SH-SY5Y [2]): 95.4%
- viability at 3 µM (SH-SY5Y [3]): 82.1%
- Activity (SH-SY5Y [4]): Non-toxic

SMILES: CCC(=O)O[C@@H]1[C@@H]2[C@@H](OC(C)=O)[C@@]34CO[C@@](C)([C@@H](OC(=O)c5ccccc5)[C@@]2(OC(C)=O)C[C@@H]1C)[C@@H]3[C@@H](C(C)(C)OC(C)=O)C=C[C@H]4OC(C)=O [PROLIFERIN C]
- viability at 30 µM (SH-SY5Y [1]): 95.1%
- viability at 10 µM (SH-SY5Y [2]): 84.5%
- viability at 3 µM (SH-SY5Y [3]): 76.7%
- Activity (SH-SY5Y [4]): Non-toxic
